Assay results reported in ChEMBL document CHEMBL3352210, “Aurones as histone deacetylase inhibitors: identification of key features” (Bioorg Med Chem Lett, 2014).
pIC50: −log10 of the molar value. Active and inactive are the calls of the source. No cut-off for these calls is given here.

What was measured:
[1] = molecular target: T1, Histone deacetylase (Homo sapiens) (UniProt Q13547+O15379+Q9UBN7+Q92769+Q9UQL6+Q8WUI4+Q9BY41+Q96DB2+P56524+Q9UKV0+Q969S8); experiment: Inhibition of HDAC in human HeLa cell extract at 100 uM after 15 mins by fluorescence assay; format: protein assay
[2] = molecular target: T1, Histone deacetylase (Homo sapiens); experiment: Inhibition of HDAC in human MeT-5A cells assessed as hisone H3 acetylation after 16 hrs by BRET assay; format: cell-based
Procedure, shortened: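 MeT-5A cells transfected with phRluc-C1-BrD and pEYFP-C1 histone H3, then exposed 16 h to increasing doses; BRET signal read as measure of histone H3 acetylation (rise in signal = more acetylation). SAHA used as positive control. Means ± SEM of three independent experiments.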

[3] = Cytotoxicity against human MeT-5A cells after 16 hrs by luciferase reporter gene assay; format: cell-based
[4] = Cytotoxicity against human MCF7 cells assessed as cell viability at 15 uM after 72 hrs by Celltitre-glo assay; format: cell-based; settings: read-out: Activity
[5] = Cytotoxicity against human HepG2 cells assessed as cell viability at 15 uM after 72 hrs by Celltitre-glo assay; format: cell-based; settings: read-out: Activity
[6] = molecular target: T2, NAD-dependent protein deacetylase sirtuin-2 (Homo sapiens) (UniProt Q8IXJ6); experiment: Modulation of sirtuin 2 (unknown origin) by thermal shift assay
T2 sequence (whole entry): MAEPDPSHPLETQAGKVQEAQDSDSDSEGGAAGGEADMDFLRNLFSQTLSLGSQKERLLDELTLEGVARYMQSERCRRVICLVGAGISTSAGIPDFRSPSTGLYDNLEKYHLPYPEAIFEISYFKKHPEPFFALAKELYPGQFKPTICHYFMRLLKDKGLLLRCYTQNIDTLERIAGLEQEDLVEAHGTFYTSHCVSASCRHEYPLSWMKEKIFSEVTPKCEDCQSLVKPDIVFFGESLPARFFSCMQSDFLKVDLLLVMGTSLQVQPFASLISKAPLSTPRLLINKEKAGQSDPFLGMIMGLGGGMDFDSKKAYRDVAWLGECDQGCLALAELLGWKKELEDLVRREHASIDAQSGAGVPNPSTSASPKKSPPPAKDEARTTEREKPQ
Procedure, shortened: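 Sirtuin 2 modulation tested by thermal shift assay.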

[7] = molecular target: T3, Retinoic acid receptor beta (Homo sapiens) (UniProt P10826); experiment: Inhibition of RAR-beta (unknown origin) assessed as change in DNA methylation
T3 sequence (whole entry): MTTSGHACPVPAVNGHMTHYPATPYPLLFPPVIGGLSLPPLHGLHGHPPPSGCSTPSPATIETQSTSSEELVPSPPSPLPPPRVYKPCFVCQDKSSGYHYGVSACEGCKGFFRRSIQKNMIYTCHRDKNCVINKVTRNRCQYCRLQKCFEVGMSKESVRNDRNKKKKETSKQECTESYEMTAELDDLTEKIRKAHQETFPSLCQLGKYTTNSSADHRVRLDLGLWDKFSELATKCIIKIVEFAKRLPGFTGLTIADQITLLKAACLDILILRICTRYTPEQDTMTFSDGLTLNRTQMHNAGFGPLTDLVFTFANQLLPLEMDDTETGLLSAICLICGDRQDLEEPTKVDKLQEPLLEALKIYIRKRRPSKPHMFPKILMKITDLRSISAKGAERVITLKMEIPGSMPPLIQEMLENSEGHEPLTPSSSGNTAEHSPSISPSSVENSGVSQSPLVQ
Procedure, shortened: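 DNA methylation changes assessed by specific PCR for RARb.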

Histone deacetylase = experiment: Inhibition of HDAC in human HeLa cell extract after 15 mins by fluorescence assay; format: protein assay
Histone deacetylase 1 = Histone deacetylase 1 (Homo sapiens, UniProt Q13547); experiment: Inhibition of HDAC1 (unknown origin) after 15 mins by fluorescence assay
Histone deacetylase 2 = Histone deacetylase 2 (Homo sapiens, UniProt Q92769); experiment: Inhibition of HDAC2 (unknown origin) after 15 mins by fluorescence assay
[8] = molecular target: T4, Protein deacetylase HDAC6 (Homo sapiens, UniProt Q9UBN7); experiment: Inhibition of HDAC6 (unknown origin) after 15 mins by fluorescence assay
T4 sequence (Q9UBN7 whole entry): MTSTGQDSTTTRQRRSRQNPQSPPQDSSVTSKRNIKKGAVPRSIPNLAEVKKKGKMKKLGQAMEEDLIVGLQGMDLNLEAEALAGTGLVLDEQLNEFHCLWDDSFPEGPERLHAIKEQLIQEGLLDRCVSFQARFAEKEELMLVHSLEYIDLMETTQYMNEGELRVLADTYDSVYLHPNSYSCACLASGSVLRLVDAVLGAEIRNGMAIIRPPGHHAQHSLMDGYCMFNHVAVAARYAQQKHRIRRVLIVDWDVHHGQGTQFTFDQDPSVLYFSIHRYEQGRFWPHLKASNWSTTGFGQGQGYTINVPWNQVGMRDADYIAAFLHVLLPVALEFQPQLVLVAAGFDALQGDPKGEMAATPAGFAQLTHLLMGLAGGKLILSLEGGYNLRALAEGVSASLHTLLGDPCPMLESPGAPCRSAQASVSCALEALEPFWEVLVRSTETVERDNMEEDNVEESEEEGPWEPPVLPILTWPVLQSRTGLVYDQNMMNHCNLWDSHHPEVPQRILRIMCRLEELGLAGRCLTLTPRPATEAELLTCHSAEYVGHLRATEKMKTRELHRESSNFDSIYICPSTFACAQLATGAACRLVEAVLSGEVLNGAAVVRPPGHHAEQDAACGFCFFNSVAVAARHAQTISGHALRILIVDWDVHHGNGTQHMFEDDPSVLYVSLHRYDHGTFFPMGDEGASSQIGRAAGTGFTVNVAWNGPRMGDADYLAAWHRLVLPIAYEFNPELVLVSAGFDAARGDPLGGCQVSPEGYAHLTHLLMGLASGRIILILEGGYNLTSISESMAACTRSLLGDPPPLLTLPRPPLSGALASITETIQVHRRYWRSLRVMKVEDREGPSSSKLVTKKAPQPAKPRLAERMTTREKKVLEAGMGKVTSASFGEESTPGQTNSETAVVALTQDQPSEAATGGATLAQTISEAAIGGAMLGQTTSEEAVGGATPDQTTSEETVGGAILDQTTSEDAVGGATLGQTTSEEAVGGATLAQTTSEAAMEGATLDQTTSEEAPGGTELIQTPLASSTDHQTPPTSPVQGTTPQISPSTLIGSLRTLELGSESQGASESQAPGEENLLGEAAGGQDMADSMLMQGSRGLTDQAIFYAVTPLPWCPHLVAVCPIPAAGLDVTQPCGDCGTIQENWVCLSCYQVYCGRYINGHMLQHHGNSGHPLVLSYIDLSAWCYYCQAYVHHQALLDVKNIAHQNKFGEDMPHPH

Histone deacetylase 1, sequence (Q13547 whole entry): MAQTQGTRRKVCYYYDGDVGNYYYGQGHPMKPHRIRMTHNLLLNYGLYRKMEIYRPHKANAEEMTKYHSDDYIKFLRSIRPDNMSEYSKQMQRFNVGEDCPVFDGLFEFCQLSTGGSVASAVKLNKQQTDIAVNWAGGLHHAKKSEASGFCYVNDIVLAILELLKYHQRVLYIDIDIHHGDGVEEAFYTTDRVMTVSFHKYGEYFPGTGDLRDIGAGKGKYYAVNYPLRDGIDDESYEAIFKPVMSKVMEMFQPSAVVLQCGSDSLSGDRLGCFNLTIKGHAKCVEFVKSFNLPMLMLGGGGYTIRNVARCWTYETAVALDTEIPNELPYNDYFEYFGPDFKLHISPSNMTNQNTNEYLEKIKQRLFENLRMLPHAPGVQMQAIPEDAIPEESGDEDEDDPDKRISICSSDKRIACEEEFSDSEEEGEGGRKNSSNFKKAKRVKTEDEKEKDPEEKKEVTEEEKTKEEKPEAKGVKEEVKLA
Histone deacetylase 2, sequence (Q92769 whole entry): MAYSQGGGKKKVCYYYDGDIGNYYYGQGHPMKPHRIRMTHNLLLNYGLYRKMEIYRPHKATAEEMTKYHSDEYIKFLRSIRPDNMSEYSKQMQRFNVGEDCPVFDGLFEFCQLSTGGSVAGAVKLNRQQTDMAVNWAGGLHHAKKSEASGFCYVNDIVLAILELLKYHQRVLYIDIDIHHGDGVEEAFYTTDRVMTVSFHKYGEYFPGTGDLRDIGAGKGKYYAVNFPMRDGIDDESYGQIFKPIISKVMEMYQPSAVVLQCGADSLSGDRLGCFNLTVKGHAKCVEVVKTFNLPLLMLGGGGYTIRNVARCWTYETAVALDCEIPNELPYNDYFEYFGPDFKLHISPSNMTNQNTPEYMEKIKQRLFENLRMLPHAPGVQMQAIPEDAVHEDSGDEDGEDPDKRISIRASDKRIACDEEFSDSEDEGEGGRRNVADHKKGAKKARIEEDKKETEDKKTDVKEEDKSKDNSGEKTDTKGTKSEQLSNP

Q: With `COc1ccc(/C=C2\Oc3ccc(Br)cc3C2=O)cc1OC` as the molecule, how does the inhibition [1] read?
A: 14%

Q: What about the inhibition [2] of the same molecule?
A: Dose-dependent effect

Q: What about the Activity [3] of the same molecule?
A: Dose-dependent effect

Q: And the viability at 72 h, 15 µM [4]?
A: 108%

Q: And the viability at 72 h, 15 µM [5]?
A: 93%

Q: What about the inhibition [6] of the same molecule?
A: inactive

Q: And the inhibition [7]?
A: inactive

Q: Which results are given for `COc1ccc(/C=C2\Oc3ccccc3C2=O)cc1OC` [3',4'-DIMETHOXY-AURONE]?
A: inhibition [1]: 51%; IC50 (Histone deacetylase): 71 µM; inhibition [2]: Dose-dependent effect; Activity [3]: Dose-dependent effect; viability at 72 h, 15 µM [4]: 91%; viability at 72 h, 15 µM [5]: 114%; inhibition [6]: inactive; inhibition [7]: inactive

Q: For `O=C(/C=C/c1ccc(Cl)cc1)c1ccccc1O`, which inhibition [1] is on record?
A: 0%

Q: What about the viability at 72 h, 15 µM [4] of the same molecule?
A: 90%

Q: And the viability at 72 h, 15 µM [5]?
A: 62%

Q: What about the inhibition [6] of the same molecule?
A: inactive

Q: What about the inhibition [7] of the same molecule?
A: inactive

Q: With `Cc1ccc(/C=C/C(=O)c2ccccc2O)cc1` as the molecule, how does the inhibition [1] read?
A: 0%

Q: What about the viability at 72 h, 15 µM [4] of the same molecule?
A: 96%

Q: What about the viability at 72 h, 15 µM [5] of the same molecule?
A: 120%

Q: And the inhibition [6]?
A: inactive

Q: What about the inhibition [7] of the same molecule?
A: inactive

Q: For `COc1cc(OC)c2c(c1)O/C(=C\c1ccccc1)C2=O`, which inhibition [1] is on record?
A: 27%

Q: What about the viability at 72 h, 15 µM [4] of the same molecule?
A: 73%

Q: What about the viability at 72 h, 15 µM [5] of the same molecule?
A: 9%

Q: And the inhibition [6]?
A: inactive

Q: And the inhibition [7]?
A: inactive

Q: Which inhibition [1] does the source give for `COCOc1cc(OCOC)c2c(c1)O/C(=C\c1ccc(OCOC)c(OCOC)c1)C2=O` here?
A: 75%

Q: And the IC50 (Histone deacetylase)?
A: 40 µM

Q: What about the viability at 72 h, 15 µM [4] of the same molecule?
A: 21%

Q: And the viability at 72 h, 15 µM [5]?
A: 7%

Q: What about the inhibition [6] of the same molecule?
A: inactive

Q: And the inhibition [7]?
A: inactive

Q: Which results are given for `COc1cc(OC)c2c(c1)O/C(=C\c1ccccc1OC)C2=O`?
A: inhibition [1]: 7%; viability at 72 h, 15 µM [4]: 89%; viability at 72 h, 15 µM [5]: 104%; inhibition [6]: inactive; inhibition [7]: inactive

Q: With `Cc1ccc(/C=C2\Oc3ccccc3C2=O)cc1` as the molecule, how does the inhibition [1] read?
A: 5%

Q: And the viability at 72 h, 15 µM [4]?
A: 86%

Q: And the viability at 72 h, 15 µM [5]?
A: 35%

Q: What about the inhibition [6] of the same molecule?
A: inactive

Q: What about the inhibition [7] of the same molecule?
A: inactive

Q: With `O=C1/C(=C/c2cccc(O)c2O)Oc2ccccc21` as the molecule, how does the inhibition [1] read?
A: 98%

Q: What about the IC50 (Histone deacetylase) of the same molecule?
A: 18.6 µM

Q: What about the pIC50 (Histone deacetylase 1) of the same molecule?
A: 4.68

Q: And the pIC50 (Histone deacetylase 2)?
A: 4.79

Q: What about the pIC50 [8] of the same molecule?
A: 4.57

Q: What about the inhibition [2] of the same molecule?
A: Dose-dependent effect

Q: What about the Activity [3] of the same molecule?
A: Dose-dependent effect

Q: And the viability at 72 h, 15 µM [4]?
A: 109%

Q: What about the viability at 72 h, 15 µM [5] of the same molecule?
A: 113%

Q: What about the inhibition [6] of the same molecule?
A: inactive

Q: What about the inhibition [7] of the same molecule?
A: inactive

Q: Which inhibition [1] does the source give for `O=C(O)c1ccc(/C=C2\Oc3ccc(Cl)cc3C2=O)cc1` here?
A: 30%

Q: What about the viability at 72 h, 15 µM [4] of the same molecule?
A: 109%

Q: What about the viability at 72 h, 15 µM [5] of the same molecule?
A: 86%

Q: What about the inhibition [6] of the same molecule?
A: inactive

Q: And the inhibition [7]?
A: inactive

Q: Which inhibition [1] does the source give for `O=C(O)c1ccc(/C=C2\Oc3ccccc3C2=O)cc1` here?
A: 28%

Q: And the viability at 72 h, 15 µM [4]?
A: 105%

Q: And the viability at 72 h, 15 µM [5]?
A: 73%

Q: What about the inhibition [6] of the same molecule?
A: inactive

Q: What about the inhibition [7] of the same molecule?
A: inactive
